Measured values gathered from unrelated publications.
Each line is one published result; the experiments were not run side by side. ≈ marks a conversion by molar mass, not a printed value.

SMILES | organism | assay | test system | conditions | measurement | result
Cc1ccc(C(C)C)cc1OS(=O)(=O)c1ccc([N+](=O)[O-])cc1 | Klebsiella pneumoniae | microbial growth, broth dilution | ATCC700603 | – | IC50 | 463 µg/mL (≈ 1380 µM)
O=c1[nH]cnc2nc[nH]c12 | Cryptosporidium parvum | parasite growth, imaging | HCT-8 | 1 mM, 24 h, intracellular | activity vs control | 106%
O=S(=O)(Oc1cccc2cccnc12)c1ccccc1 | Klebsiella pneumoniae | microbial growth, broth dilution | ATCC700603 | – | IC50 | 340 µg/mL
Nc1ncnc2c1ncn2[C@H]1C[C@H](O)[C@@H](COP(=O)(O)O)O1 | Cryptosporidium parvum | parasite growth, imaging | HCT-8 | 1 mM, 24 h, intracellular | activity vs control | 96.7%
O=C(O)c1cn(C2CC2)c2cc(N3CCNCC3)c(F)cc2c1=O | Klebsiella pneumoniae | microbial growth, disc diffusion | – | 100 µg/mL, 24 h | inhibition zone | 17 mm
O=C1NC(=S)S/C1=C\c1c2ccccc2c(-c2ccc(N(c3ccccc3)c3ccccc3)cc2)c2ccccc12 | Streptococcus pneumoniae | microbial killing, broth dilution | ATCC49619 | – | MBC | > 1000 µg/mL
CCCCC[C@H](O)/C=C/[C@H]1[C@H](O)CC(=O)[C@@H]1C/C=C\CCCC(=O)O | Cryptosporidium parvum | parasite growth, imaging | HCT-8 | 50 µM, 24 h, intracellular | activity vs control | 88.5%
O=C1C=C(OCc2cn(-c3ccc(Cl)cc3)nn2)C(=O)c2ccccc21 | Klebsiella pneumoniae | microbial growth, broth dilution | ATCC700603 | – | IC50 | 348 µg/mL (≈ 951 µM)
CNCC(=O)O | Cryptosporidium parvum | parasite growth, imaging | HCT-8 | 1 mM, 24 h, intracellular | activity vs control | 98%
N#CC(=Cc1ccccc1O)C1=NC(=O)C(=Cc2cn(-c3ccccc3)nc2-c2ccccc2)S1 | Klebsiella pneumoniae | microbial killing, broth dilution | – | – | MBC | 0.5 µg/mL
O=C(O)CN1C(=O)/C(=C/c2ccc(-c3ccc(N(c4ccccc4)c4ccccc4)cc3)cc2)NC1=S | Streptococcus pneumoniae | microbial killing, broth dilution | ATCC49619 | – | MBC | 125 µg/mL
CC(C)(NC(=O)c1cc2c(F)cc(F)cc2[nH]1)c1cn(Cc2cccc(Cl)c2)nn1 | Cryptosporidium parvum | parasite growth, imaging | HCT-8 | 11 µM, 72 h, intracellular | inhibition | ~30%
O=C1NC(=S)N/C1=C\c1c2ccccc2c(-c2ccc(N(c3ccccc3)c3ccccc3)cc2)c2ccccc12 | Streptococcus pneumoniae | microbial growth, broth dilution | ATCC49619 | – | MIC | > 1000 µg/mL
Cc1ccc(-c2nn(-c3ccccc3)cc2C=C(C#N)C2=NC(=O)CS2)cc1 | Klebsiella pneumoniae | microbial growth, well diffusion | – | 100000 µg/mL | inhibition zone | 21 mm
Cc1ccc(C(C)C)cc1OS(=O)(=O)c1ccccc1 | Klebsiella pneumoniae | microbial growth, broth dilution | ATCC700603 | – | IC50 | 117 µg/mL
O=C1NC(=S)S/C1=C\c1ccc(-c2ccc(N(c3ccccc3)c3ccccc3)cc2)cc1 | Streptococcus pneumoniae | microbial killing, broth dilution | ATCC49619 | – | MBC | > 1000 µg/mL
CCOC(=O)c1c(N)csc1-c1cn(-c2ccccc2)nc1-c1ccc(C)cc1 | Klebsiella pneumoniae | microbial growth, well diffusion | – | 100000 µg/mL | inhibition zone | 27 mm
Cc1cccc2[nH]ccc12 | Cryptosporidium parvum | parasite growth | HCT-8 | 24 h, intracellular | EC90 | 552 µM
N#CC(=Cc1cn(-c2ccccc2)nc1-c1ccccc1)C1=NC(=O)CS1 | Klebsiella pneumoniae | microbial growth, well diffusion | – | 100000 µg/mL | inhibition zone | 27 mm

SMILES | organism | assay | test system | conditions | measurement | result
O=C1NC(=S)S/C1=C\c1ccc(-c2ccc(N(c3ccccc3)c3ccccc3)cc2)c2ccccc12 | Streptococcus pneumoniae | microbial killing, broth dilution | ATCC49619 | – | MBC | > 1000 µg/mL
Cc1ccc(S(=O)(=O)Oc2cc(C(C)C)ccc2C)cc1 | Klebsiella pneumoniae | microbial growth, broth dilution | ATCC700603 | – | IC50 | 279 µg/mL (≈ 918 µM)
Cc1c(NN=C2SC(C(C#N)=Cc3ccccc3)=NC2=O)c(=O)n(-c2ccccc2)n1C | Klebsiella pneumoniae | microbial growth, well diffusion | – | 100000 µg/mL | inhibition zone | 14 mm
O=C(O)CN1C(=O)/C(=C/c2ccc(-c3ccc(N(c4ccccc4)c4ccccc4)cc3)c3ccccc23)NC1=S | Streptococcus pneumoniae | microbial killing, broth dilution | ATCC49619 | – | MBC | > 1000 µg/mL
N#CC(=Cc1ccc(Cl)cc1)C1=NC(=O)C(=Cc2cn(-c3ccccc3)nc2-c2ccccc2)S1 | Klebsiella pneumoniae | microbial growth, well diffusion | – | 100000 µg/mL | inhibition zone | 21 mm
Oc1ccc2cc[nH]c2c1 | Cryptosporidium parvum | parasite growth | HCT-8 | 24 h, intracellular | EC50 | 722 µM
O=C1NC(=S)N/C1=C\c1ccc(-c2ccc(N(c3ccccc3)c3ccccc3)cc2)c2ccccc12 | Streptococcus pneumoniae | microbial killing, broth dilution | ATCC49619 | – | MBC | > 1000 µg/mL
Cc1ccc(C(C)C)cc1OS(=O)(=O)c1cccs1 | Klebsiella pneumoniae | microbial growth, broth dilution | ATCC700603 | – | IC50 | 163 µg/mL (≈ 551 µM)
CC(C)(NC(=O)c1cc2c(Cl)cc(Cl)cc2[nH]1)c1cn(Cc2ccccc2)nn1 | Cryptosporidium parvum | parasite growth, imaging | HCT-8 | 11 µM, 72 h, intracellular | inhibition | > 60%
CCOC(=O)C=c1[nH]c(=O)c(=Cc2cn(-c3ccccc3)nc2-c2ccccc2)s1 | Klebsiella pneumoniae | microbial growth, well diffusion | – | 100000 µg/mL | inhibition zone | 14 mm
COc1ccc(-n2cc(COC3=CC(=O)c4ccccc4C3=O)nn2)cc1 | Klebsiella pneumoniae | microbial growth, broth dilution | ATCC700603 | – | IC50 | 137 µg/mL (≈ 379 µM)
CN[C@H](CC(C)C)C(=O)N[C@H]1C(=O)N[C@@H](CC(N)=O)C(=O)N[C@H]2C(=O)N[C@H]3C(=O)N[C@H](C(=O)N[C@H](C(=O)O)c4cc(O)cc(O)c4-c4cc3ccc4O)[C@H](O)c3ccc(c(Cl)c3)Oc3cc2cc(c3O[C@@H]2O[C@H](CO)[C@@H](O)[C@H](O)[C@H]2O[C@H]2C[C@](C)(N)[C@H](O)[C@H](C)O2)Oc2ccc(cc2Cl)[C@H]1O | Streptococcus pneumoniae | microbial growth, broth dilution | ATCC49619 | – | MIC | 0.24 µg/mL (≈ 0.166 µM)
CN[C@H](CC(C)C)C(=O)N[C@H]1C(=O)N[C@@H](CC(N)=O)C(=O)N[C@H]2C(=O)N[C@H]3C(=O)N[C@H](C(=O)N[C@H](C(=O)O)c4cc(O)cc(O)c4-c4cc3ccc4O)[C@H](O)c3ccc(c(Cl)c3)Oc3cc2cc(c3O[C@@H]2O[C@H](CO)[C@@H](O)[C@H](O)[C@H]2O[C@H]2C[C@](C)(N)[C@H](O)[C@H](C)O2)Oc2ccc(cc2Cl)[C@H]1O | Klebsiella pneumoniae | microbial killing, broth dilution | ATCC43816 | – | MBC | > 128 µM
NCCCCC(=O)O | Cryptosporidium parvum | parasite growth, imaging | HCT-8 | 1 mM, 24 h, intracellular | activity vs control | 102%
Cc1ccc(C(C)C)cc1OCc1cn(-c2ccc(C(=O)O)cc2)nn1 | Klebsiella pneumoniae | microbial growth, broth dilution | ATCC700603 | – | IC50 | 261 µg/mL (≈ 743 µM)
CC(C)(NC(=O)c1cc2c(Cl)cc(Cl)cc2[nH]1)c1cn(Cc2ccccc2Cl)nn1 | Cryptosporidium parvum | parasite growth, imaging | HCT-8 | 11 µM, 72 h, intracellular | inhibition | > 60%
Cc1ccc2cc[nH]c2c1 | Cryptosporidium parvum | parasite growth | HCT-8 | 24 h, intracellular | EC50 | 310 µM
Cc1c(NC(=O)CC2=NC(=O)CS2)c(=O)n(-c2ccccc2)n1C | Klebsiella pneumoniae | microbial growth, well diffusion | – | 100000 µg/mL | inhibition zone | 25 mm
